Source: PubChem BioAssay (The Scripps Research Institute Molecular Screening Center)
Most compounds without a hit are left out; they make up all but 3.3% or so of the library.
ABHD4 inh = ABHD4 (mouse) inhibition, primary FP screen. Q8VD66. purified mABHD4, FP-Rh probe fluorescence polarization. inhibition, % at 8.92 µM. 0.54% of 370,000 active. AID 720543;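 active = inhibition exceeding the mean over every tested compound plus 3 SD, cut at about 30% in these data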;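 also: 0% = plate median of compound wells and 100% = S159A mutant with DMSO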
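Assay system: Wild-type mouse ABHD4 protein | Medium: HEPES pH 7.0 buffer, 150 mM NaCl, 0.01% Pluronic F-127 | Incubation: Enzyme–compound pre-incubation 45 min, then probe 60 min, both 25 °C | Technique: Fluorescence polarization with parallel and perpendicular emission, 525/598 nm | Evaluation: % inhibition of FP-Rh probe binding versus controls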
HTRA1 inh = blocks human HTRA1 serine peptidase | Q92743 | recombinant HTRA1, FP-rhodamine activity-based probe, fluorescence polarization | inhibition, % at 5.96 µM | 0.5% of 340,000 active | AID 504803; in the data active = inhibition above about 36%;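 also: 0% = enzyme with DMSO and 100% = wells lacking enzyme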
Target sequence (Q92743 whole entry, looked up): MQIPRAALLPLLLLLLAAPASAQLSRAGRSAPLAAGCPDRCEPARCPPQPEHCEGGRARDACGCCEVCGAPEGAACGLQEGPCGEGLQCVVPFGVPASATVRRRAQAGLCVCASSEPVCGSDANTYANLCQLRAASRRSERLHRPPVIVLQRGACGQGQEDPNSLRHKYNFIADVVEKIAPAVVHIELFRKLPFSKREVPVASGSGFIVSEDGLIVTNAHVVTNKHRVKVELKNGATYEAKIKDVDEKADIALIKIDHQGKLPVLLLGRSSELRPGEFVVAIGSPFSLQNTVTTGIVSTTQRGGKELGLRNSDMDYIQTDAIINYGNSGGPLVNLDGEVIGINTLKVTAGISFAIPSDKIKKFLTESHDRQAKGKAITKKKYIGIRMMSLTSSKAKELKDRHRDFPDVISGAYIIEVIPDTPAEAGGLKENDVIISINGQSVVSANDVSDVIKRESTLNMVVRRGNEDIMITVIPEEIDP
PRMT1 inh = PRMT1 (human) inhibition, primary screen; Q99873; recombinant PRMT1, activity-based probe fluorescence polarization; inhibition, % at 2.79 µM; 1.3% of 370,000 active; AID 652257;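 active = inhibition above about 21% made by adding two undisclosed values, limit read from the data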
SIAE inh = inhibitors of human sialic acid acetylesterase SIAE; Q9HAT2; SIAE FP-Rh probe binding, fluorescence polarization; inhibition, % at 9.66 µM; 0.69% of 370,000 active;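 active = inhibition above a cutoff: mean of compounds within the control limits plus 3 SD of those, cut at about 17% in these data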;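 also: 0% = plate median of compound wells and 100% = probe without SIAE protein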
rCAG RNA binder = r(CAG) repeat RNA binding; TO-PRO-1 dye displacement fluorescence; inhibition, % at 3 µM; 1.3% of 370,000 active;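 active = inhibition above the plate cutoff, the mean of all test compounds on that plate plus 3 SD, cut at about 35% in these data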;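 also: 0% = DMSO alone and 100% = 100 µM mitoxantrone as full dye displacement; higher means more dye released from RNA so lower well fluorescence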
rCAG binder conf = r(CAG) RNA repeat binding, confirmation; shares compounds with rCAG RNA binder; TO-PRO-1 dye displacement fluorescence; inhibition, % at 3 µM; 70% of 4,300 active; AID 652065;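 active = inhibition above a per-plate cutoff, the mean inhibition of sample wells plus 3 SD, cut at about 35% in these data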;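 also: loss of TO-PRO-1 fluorescence as compound displaces dye from 1x1 AA loop RNA; 0% = DMSO only wells and 100% = 100 µM mitoxantrone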
dCAG dye counter = disrupts DNA CAG TO-PRO-1 complex, flagging rCAG hits. shares compounds with rCAG RNA binder. 94% of 4,300 active. AID 652068. d(CAG) DNA oligo TO-PRO-1 dye displacement, fluorescence. inhibition, % at 3 µM;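 active = inhibition above its plate's cutoff, the mean test-well inhibition plus 3 SD, cut at about 4.8% in these data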;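 also: 0% = DNA dye mix with DMSO and 100% = 100 µM mitoxantrone; hits displace the dye from DNA and so lower well fluorescence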
dCAG dye DR = counter-screen for rCAG binders: inhibitors of DNA CAG TO-PRO-1 complex; shares compounds with rCAG RNA binder; DNA CAG/GTC duplex TO-PRO-1 dye displacement fluorescence; IC50, µM; 20% of 250 active; AID 686960; in the data active = IC50 below about 10 µM
An asterisk follows results filed as active; x = no result shown.

SMILES	ABHD4 inh	HTRA1 inh	PRMT1 inh	SIAE inh	rCAG RNA binder	rCAG binder conf	dCAG dye counter	others
C[C@@H]1CCN(C2CC2)S(=O)(=O)c2ccc(N3CC[C@H](N(C)C)C3)cc2O1	3	x	0	4	3	x	x
COc1ccc(S(=O)(=O)Nc2cc(SCC(=O)O)c(O)c3ccccc23)cc1	49*	34	52*	16	38*	48*	18*
COC(=O)c1c(N2C(=O)Nc3ccccc3N2O)sc2c1CCCC2	-8	-4	2	0	40*	36*	8.4*
CC(=O)Nc1ccc(C(=O)OCC(=O)Nc2ccccc2Sc2ccccc2)cc1	-31	-79	-1	-15	1	x	x
Cc1cccc(NC(=O)CN2C(=O)N/C(=C/c3ccc(C)s3)C2=O)c1	-3	-13	0	-7	6	x	x
Cc1c(CNCCc2ccc(Cl)cc2)c(C(=O)O)c(C)n1-c1ccccc1	6	2	0	6	-6	x	x
CSC[C@H](NC(=O)COc1cc2c(c3oc(=O)c(C)c(C)c13)CCC(C)(C)O2)C(=O)O	-2	1	1	4	24	x	x
O=c1cc(-c2ccccc2)nc2c(-c3ccccc3)c(C(F)(F)F)[nH]n12	-28	x	1	9	92*	77*	42*
CN(Cc1ccccc1)Cc1c(O)ccc2ccccc12	9	1	9	5	0	x	x
Fc1ccc(-c2nc3c(Cl)cc(C(F)(F)F)cn3c2Cc2cccc(F)c2)cc1	-19	x	-4	-4	6	x	x
CC(=O)N(c1ccc2oc(=O)sc2c1)S(=O)(=O)c1cccc2cccnc12	-21	12	91*	-7	37*	6	5.3*
CC1(C(=O)NS(=O)(=O)c2ccc(Cl)cc2)CCN1C(=O)C1(c2ccc(Cl)cc2)CC1 (stereo unspecified)	6	x	1	4	46*	39*	8.7*
COc1cc(/C=C2\SC(=S)N(NS(=O)(=O)c3ccccc3)C2=O)cc(OC)c1OC	1	-5	9	1	65*	65*	27*
Cc1cc(N2CCN(C(=O)OC(C)(C)C)C[C@H]2C)ccc1N1C[C@@H](C)O[C@@H](C)C1	7	x	5	8	-3	x	x
Cc1nnc(SCC(=O)N(C)c2c(N)n(Cc3ccccc3)c(=O)[nH]c2=O)n1Cc1ccccc1	1	-4	2	-6	-4	x	x
Cc1ccc(S(=O)(=O)N(C)c2ccc(OCC(=O)Nc3cc(C(=O)O)ccc3Cl)cc2)cc1	14	x	3	1	61*	57*	20*
Cc1ccc([C@@H]2CC=C(C(=O)O)[C@H](c3ccc(F)cc3)N2S(=O)(=O)c2ccccc2C)cc1	12	-13	-1	4	70*	60*	23*
COc1cc(C#Cc2c(-c3cncn3C)n(C)c3ccc(-c4cnc(N5CCOCC5)nc4)cc23)cc(OC)c1	2	-12	1	-32	7	x	x
Cc1ccc(SCC(=O)N2CCOCC2)cc1	-2	-6	-2	2	40*	1	2
O=C(CCC1CCCCC1)Nc1cccc(C(=O)Nc2ccc(C(=O)O)cc2)c1	-47	-18	-2	-8	35*	27	5.5*
COc1ccc(/C=C2\C(=O)NC(=S)N2C(=O)c2ccc(F)cc2)cc1	-5	-25	-3	-28	38*	69*	31*
NS(=O)(=O)c1cccc(NC(=O)c2ccccc2NS(=O)(=O)c2ccc(F)cc2)c1	4	-16	5	-3	38*	38*	12*
CCN(CC)c1ccc(S(=O)(=O)Nc2cc(Cl)ccc2Cl)cc1NC(=S)NC(=O)C1CCCC1	-26	-48	5	-26	65*	71*	35*
COc1ccc(/C=C/C(=O)NC(=S)Nc2ccc(S(=O)(=O)Nc3cc(OC)ncn3)cc2)cc1	-2	x	-3	-14	17	x	x
CC(=O)NS(=O)(=O)c1ccc(N=c2ssc3c2-c2cc(C)c(C)cc2NC3(C)C)cc1	12	11	-2	9	75*	59*	25*
SMILES	ABHD4 inh	HTRA1 inh	PRMT1 inh	SIAE inh	rCAG RNA binder	rCAG binder conf	dCAG dye counter	others
COc1ccc(/C(O)=C/C(=O)C(=O)NNC(=O)c2ccccc2)cc1	14	19	-1	4	25	x	x
CCOC(=O)c1sc(-n2[nH]c(C)cc2=O)nc1C	15	11	1	4	78*	47*	13*
COCCn1c(SCCCC(=O)c2ccc(Br)cc2)nnc1-c1ccncc1	-9	0	-5	-4	-5	x	x
CCCCC[C@@H]1C=C(C(=O)O)[C@H](c2ccc(Cl)cc2)N1S(=O)(=O)c1ccc(C)cc1	-24	-41	-1	-2	79*	64*	28*
O=C(CSc1nc2ccccc2o1)NN=C/C=C\c1ccccc1[N+](=O)[O-]	9	x	20	-2	14	x	x
Cc1onc(-c2ccccc2)c1C(=O)NC(=S)NNC(=O)c1cc(-c2ccc(F)cc2)n[nH]1	4	26	-3	-5	68*	71*	31*	dCAG dye DR=>30
CCCN(CCC)S(=O)(=O)c1ccc(NS(=O)(=O)c2ccc(F)cc2)cc1	-2	-6	2	1	46*	35*	8.4*
O=C(NN1C(=O)c2cc(Br)ccc2NC1c1cc(Br)cc(Br)c1O)c1ccncc1 (stereo unspecified)	7	6	-1	11	51*	42*	14*
Oc1c(Br)cc(Br)c(/C=N/n2c(-c3ccccc3)n[nH]c2=S)c1Br	9	3	23*	13	59*	43*	14*
O=C(/C=C/c1ccc(S(=O)(=O)N2CCOCC2)cc1)NCc1ccccc1	4	1	2	-1	2	x	x
C[C@H]1[C@H](NCc2cccnc2)CC[C@@]23CCCN2C(=O)CCC[C@@H]13	1	x	1	-5	x	x	x
Cc1ccc(OCC(=O)Nc2cc(NC(=O)COc3ccc(C)cc3)cc(C(=O)O)c2)cc1	-14	-13	2	-8	70*	64*	25*
O=C1NN(c2ccc(Cl)cc2)C(=O)/C1=C\c1ccc(-c2cccc(C(=O)O)c2)o1	23	5	21	-3	97*	66*	28*
Cc1cccc(NNC(=O)C(=O)NNc2cccc(C)c2)c1	10	x	-5	11	-1	x	x
COc1ccc(NC(=O)c2c(NC(=O)CCC(=O)O)sc(-c3ccccc3)c2C)cc1	4	1	3	-7	50*	57*	12*	dCAG dye DR=>30
C/C(=N\OCc1nc2ccccc2c(=O)n1/N=C/c1cc(C)cc([N+](=O)[O-])c1O)c1ccccc1	8	0	0	11	56*	64*	25*
